Assay outcomes: PubChem, Johns Hopkins Ion Channel Center
TRPC6 act – mouse TRPC6 channel activation | 310,000 tested, 0.13% active | B-score at 10 µM | Q61143 | HEK293-TRPC6 membrane potential dye fluorescence; hits give high values;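 active means B-score of the integrated fluorescence ratio above library mean plus 3 SD, and starting fluorescence ratio within library mean plus 5 SD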;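 further: higher score means more depolarization so channel activation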
TRPC4 act – activators of mouse TRPC4 channel; B-score at 10 µM; HEK293 TRPC4beta/mu-opioid, Fluo4 calcium fluorescence; hits give high values; 310,000 tested, 0.49% active; AID 2237; Q9QUQ5;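 active means B-score above 5 SD of library B-scores, and initial fluorescence ratio not above library mean plus 5 SD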;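 further: positive B-score marks a calcium rise read as TRPC4 activation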
Target sequence (Q9QUQ5 whole entry, looked up): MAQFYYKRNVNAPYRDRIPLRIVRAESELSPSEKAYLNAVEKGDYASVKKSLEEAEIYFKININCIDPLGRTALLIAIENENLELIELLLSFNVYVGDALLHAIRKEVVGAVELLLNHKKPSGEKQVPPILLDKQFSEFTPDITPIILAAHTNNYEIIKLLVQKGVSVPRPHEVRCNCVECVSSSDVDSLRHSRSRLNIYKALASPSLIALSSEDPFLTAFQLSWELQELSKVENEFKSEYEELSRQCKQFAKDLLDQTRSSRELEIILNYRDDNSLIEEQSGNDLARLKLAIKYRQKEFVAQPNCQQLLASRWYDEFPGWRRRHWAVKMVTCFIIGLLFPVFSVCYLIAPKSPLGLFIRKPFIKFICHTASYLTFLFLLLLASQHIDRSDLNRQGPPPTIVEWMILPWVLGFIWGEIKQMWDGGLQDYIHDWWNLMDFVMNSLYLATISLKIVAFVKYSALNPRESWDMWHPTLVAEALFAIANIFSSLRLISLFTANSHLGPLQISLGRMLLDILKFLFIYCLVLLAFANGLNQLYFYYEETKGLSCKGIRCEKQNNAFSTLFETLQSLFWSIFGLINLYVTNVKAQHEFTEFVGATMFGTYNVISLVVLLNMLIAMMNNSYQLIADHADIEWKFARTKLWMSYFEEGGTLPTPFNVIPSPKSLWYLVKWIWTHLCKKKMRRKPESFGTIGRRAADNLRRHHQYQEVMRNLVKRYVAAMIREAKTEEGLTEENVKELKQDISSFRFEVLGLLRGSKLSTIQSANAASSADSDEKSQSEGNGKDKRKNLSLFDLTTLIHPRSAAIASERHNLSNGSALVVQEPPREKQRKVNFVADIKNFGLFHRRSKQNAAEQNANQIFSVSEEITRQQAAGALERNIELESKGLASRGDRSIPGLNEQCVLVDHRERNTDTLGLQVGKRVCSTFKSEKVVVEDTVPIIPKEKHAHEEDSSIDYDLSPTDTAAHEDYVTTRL
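Assay system – TRPC4beta and mu-opioid receptor HEK293 stable cells · Measured by – Fluo4 fluorescence, kinetic · Schedule – dye loading 45 min room temperature, 110 s kinetic read · Read-out – B-scored integrated calcium fluorescence ratio · Controls – buffer and maximal DAMGO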
TRPC4 inh – TRPC4 (mouse) channel inhibition. B-score at 10 µM. HEK293 TRPC4beta/mu-opioid, DAMGO-evoked Fluo4 calcium flux; hits give low values. 300,000 tested, 0.39% active;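 active means B-score over 3 SD under the library average, no early fluorescence shift, positive overall ratio signal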
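Material: HEK293 cells with stable TRPC4beta plus mu-opioid receptor expression / Probe or stimulus: DAMGO in two steps, submaximal then maximal / Compound: single concentration per test compound / Technique: kinetic Fluo4 fluorescence imaging of calcium influx / Read-out: per-well B score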
TRPC6 inh – mouse TRPC6 channel inhibition; HEK293-TRPC6, membrane potential dye, ACh-evoked depolarization; hits give low values; B-score at 10 µM; 310,000 tested, 1.1% active; AID 2553;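 active means B-score under library mean minus 3 SD, initial fluorescence not abnormally high, positive integrated signal ratio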;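 further: B-score derived from integrated fluorescence ratio over the kinetic read; more negative B-score means stronger inhibition of depolarization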
TRPC4 potent – allosterically enhances the mouse TRPC4 cation channel. Q9QUQ5. HEK293 TRPC4beta/mu-opioid, DAMGO EC20, Fluo-4 Ca2+ flux; hits give high values. B-score at 10 µM. 310,000 tested, 0.42% active. AID 2227;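 active means B-score of calcium response area above 5 SD of library B-scores, with initial fluorescence ratio within 5 SD of library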;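 further: B-score of integrated fluorescence ratio over time as area under calcium response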
TRPC4 sel inh 2 – second check of whether TRPC6 inhibitors also affect mouse TRPC4 | shares compounds with TRPC6 inh | HEK293 TRPC4/MOR, membrane potential dye fluorescence; channel activated by saturating DAMGO dose | 920 tested, 42% active | inhibition, % at 10 µM;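 active means compounds whose fluorescence signal differed from control wells by over 3 SD, either direction, in both duplicate plates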
TRPC4 spec – tests whether TRPC6 inhibitors also affect mouse TRPC4; activity change, negative = inhibition, % at 10 µM; HEK293 TRPC4/mu-opioid, membrane potential fluorescence; 920 tested, 61% active; shares compounds with TRPC6 inh;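 active means rise or fall in signal beyond 3 SD of buffer-only wells in both replicate plates, either sign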;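 further: integrated kinetic ratio of fluorescence range over baseline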
HEK293 MPD ctr 2-1 – parental HEK293 nonspecific activity of TRPC6 inhibitors, second screen; parental HEK293 membrane potential dye fluorescence; maximal acetylcholine challenge after compound addition; shares compounds with TRPC6 inh; 920 tested, 31% active; AID 2779; signal change vs control, % at 10 µM;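 active means membrane potential signal moving either way by over 3 SD of the maximum-effect control, in both duplicate plates, meaning non-specific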
HEK293 MPD ctr-1 – counter-screen for TRPC6 inhibitors: effect in parental HEK293 cells | shares compounds with TRPC6 inh | parental HEK293 membrane potential dye fluorescence | membrane potential signal change, % at 10 µM | 920 tested, 60% active | AID 2780;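 active means membrane potential signal shifting up or down by more than 3 SD of buffer-only wells, on both duplicate plates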
HEK293 MPD ctr-2 – counter-screen for TRPC6 modulators: effect in parental HEK293 cells | membrane potential signal change, % at 10 µM | shares compounds with TRPC6 inh | 2,400 tested, 51% active | membrane potential dye fluorescence;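 active means membrane potential signal moves up or down beyond 5 SD from buffer-only wells, on both duplicate plates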
HEK293 MPD ctr 2-2 – parental HEK293 nonspecific activity of TRPC6 modulators, second screen | shares compounds with TRPC6 inh | membrane potential dye fluorescence; after compound, maximal acetylcholine stimulation | inhibition, % at 10 µM | 2,400 tested, 14% active | AID 488926;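 active means membrane potential signal drops by more than 5 SD from the mean control signal, in both duplicate plates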;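 further: plate controls were acetylcholine ECmax control wells for no effect and buffer only wells for full effect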
TRPC4 ctr mod – selectivity of TRPC6 modulators against mouse TRPC4; HEK293 TRPC4/mu-opioid, membrane potential fluorescence; percent change from control (negative = decrease, positive = increase), % at 10 µM; 2,400 tested, 69% active; shares compounds with TRPC6 inh;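 active means membrane potential signal moved up or down beyond 5 SD of buffer control wells, in both duplicate plates, actives on both sides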;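 further: plate controls were assay buffer wells for no effect and DAMGO maximal-effect wells for full effect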
TRPC4 ctr inh 2 – second check of whether TRPC6 modulators also affect mouse TRPC4 | shares compounds with TRPC6 inh | HEK293 TRPC4/mu-opioid, membrane potential dye fluorescence; stimulated with maximal-effect DAMGO | inhibition, % at 10 µM | 2,400 tested, 55% active | AID 488928;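 active means drop in membrane potential signal beyond 5 SD of the control wells in both duplicate plates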;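 further: TRPC4 counter screen for TRPC6 hits run under conditions tuned for TRPC6 not TRPC4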
TRPC6 inh conf – confirmation of mouse TRPC6 inhibitors; 3,300 tested, 43% active; HEK293-TRPC6, membrane potential dye, ACh-evoked depolarization; inhibition, % at 10 µM; shares compounds with TRPC6 inh; AID 488960;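 active means fluorescence ratio falls more than 5 SD below the full-stimulation control mean, in both duplicate runs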;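 further: integrated fluorescence ratio of peak minus minimum over baseline after agonist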
TRPC6 act confirm – mouse TRPC6 activator confirmation. AID 488961. activation, % at 10 µM. shares compounds with TRPC6 inh. HEK293-TRPC6 membrane potential dye fluorescence, FDSS. 2,800 tested, 11% active;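 active means ratio signal rise beyond 5 SD above unstimulated control wells' mean, seen in both duplicate runs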;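 further: plate controls were buffer EC0 wells for no effect and acetylcholine ECmax response for full effect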
Starred values were filed as active, the others as inactive; i = inactive; nt = not tested or not shown. The list is not random: actives were taken first. Their share in the collection is about 2.3%.

SMILES | TRPC6 act | TRPC4 act | TRPC4 inh | TRPC6 inh | TRPC4 potent | HEK293 MPD ctr-2 | HEK293 MPD ctr 2-2 | TRPC4 ctr mod | TRPC4 ctr inh 2 | TRPC6 inh conf | TRPC6 act confirm | others
N=c1c(C(=O)NCc2ccc3c(c2)OCO3)cc2c(=O)n3ccccc3nc2n1Cc1cccnc1 | i | i | i | i | i | nt | nt | nt | nt | nt | nt
CS(=O)c1ccccc1-c1nc(-c2cccc(Cl)c2)no1 (stereo not given) | i | i | i | -9.8* | i | nt | nt | nt | nt | i | i | TRPC4 sel inh 2=i;TRPC4 spec=i;HEK293 MPD ctr 2-1=i;HEK293 MPD ctr-1=i
CCCC(=O)OCC(=O)Nc1ccc2c(c1)OCO2 | i | i | i | i | i | nt | nt | nt | nt | nt | nt
CS/C(=N\S(=O)(=O)c1cccs1)Nc1ccc(Br)cc1F | i | i | i | i | i | nt | nt | nt | nt | nt | nt
CC1CC(OC(=O)C(O)c2ccccc2)CC(C)(C)N1C (stereo not given) | i | i | i | -5.7* | i | i | i | 8.5%* | i | 56%* | i
COC(=O)c1ccc(N2CCN(C)CC2)c(NC(=O)c2ccc(-c3ccc(Cl)cc3)o2)c1 | i | i | i | i | i | nt | nt | nt | nt | nt | nt
COC(=O)c1cc(OC(=O)c2ccc(=O)[nH]c2)cc(C(=O)OC)c1 | i | i | i | i | i | nt | nt | nt | nt | nt | nt
c1ccc(COc2ccccc2CNC2CCCC2)cc1 | i | i | i | -7.7* | i | 531%* | 130%* | 112%* | 90%* | 108%* | nt
Nc1nc(Cl)cc(N2CCC(c3cc(-c4ccc(Cl)cc4)n[nH]3)CC2)n1 | i | i | i | i | i | nt | nt | nt | nt | nt | nt
COc1cccc(OCC(O)CN2CCN(CCN3C(=O)c4cccc5cccc(c45)C3=O)CC2)c1 (stereo not given) | i | i | i | -5.8* | i | i | i | i | 71%* | 54%* | i
CN(C)CCCNc1c2c(nc3ccccc13)CCC2 | i | i | i | i | i | nt | nt | nt | nt | nt | nt
COc1ccc(OC)c(/C=C2\SC(=S)N(C(C(=O)O)c3ccccc3)C2=O)c1 (stereo not given) | 18* | i | i | i | i | 412%* | i | 83%* | i | i | 175%*
O=C(Nc1ccccc1C(=O)Nc1nnc(C(F)(F)F)s1)c1ccccc1Cl | i | i | i | -6.5* | i | 121%* | i | 26%* | 54%* | 55%* | nt
COc1ccc(C(=O)C(c2ccccc2)N2CCOCC2)cc1 (stereo not given) | i | i | i | i | i | nt | nt | nt | nt | nt | nt
